Values after ≈ are worked out from the molar mass of the structure shown. Where a SMILES comes first, the peptide text is derived from it. [ ]: non-standard residue; d: D form. 3Abz = Nc1cccc(C(=O)O)c1
Experiments:
[1] = system: Staphylococcus epidermidis; assay: Antibacterial activity against methicillin-resistant Staphylococcus epidermidis ATCC 51625 assessed as growth inhibition after 18 hrs by CLSI microdilution broth assay; assay type: functional; settings: ATCC 51625, 18 h
Method in brief: (§1)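 Modified CLSI broth microdilution in Mueller-Hinton broth. Wells held 90 µL of about 2 × 10^5 CFU/mL inoculum plus 10 µL of serially diluted peptidomimetic, range 0.7-100 µg/mL. Plates were incubated overnight with agitation at 37 °C and absorbance read at 600 nm after 18 h. Controls: inoculum without compound, and uninoculated broth. Run in triplicate.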

Staphylococcus aureus [2] = assay: Antibacterial activity against methicillin-resistant Staphylococcus aureus ATCC BAA-1720 assessed as growth inhibition after 18 hrs by CLSI microdilution broth assay; assay type: functional; settings: ATCC BAA-1720, 18 h; method in brief: as §1
[3] = Selectivity ratio of HC50 for hemolysis in human RBC to MIC for Staphylococcus aureus
[4] = Retention time of the compound by HPLC analysis; assay type: physicochemical
Method in brief: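 Analytical RP-HPLC on a C18 column (5 µm, 4.6 × 250 mm) at room temperature. Run a linear gradient of 0.5-60% acetonitrile containing 0.05% TFA against water containing 0.05% TFA at 0.5 mL/min.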

Pseudomonas aeruginosa = assay: Antibacterial activity against Pseudomonas aeruginosa MTCC 2295 assessed as growth inhibition after 18 hrs by CLSI microdilution broth assay; assay type: functional; settings: MTCC 2295, 18 h
[5] = Induction of hemolysis in human RBC assessed as hemoglobin release after 1 hr by microtiter plate reader analysis; assay type: cell-based, Erythrocyte; settings: for HC10: erythrocyte, 1 h; for HC50 at 1 h: red blood cells
Method in brief: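 Freshly isolated human RBCs washed three times in PBS (35 mM phosphate, 150 mM NaCl, pH 7.2) and used as a 4% (v/v) suspension. Mixed 1:1 with twofold serial dilutions of compound, incubated 1 h at 37 °C without agitation, then centrifuged. Supernatant A540 read. PBS defined 0% and 1% Triton X-100 defined 100% lysis; HC50 and HC10 derived.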

Escherichia coli = assay: Antibacterial activity against Escherichia coli MTCC 723 assessed as growth inhibition after 18 hrs by CLSI microdilution broth assay; assay type: functional; settings: MTCC 723, 18 h
Staphylococcus aureus [6] = assay: Antibacterial activity against Staphylococcus aureus MTCC 3160 assessed as growth inhibition after 18 hrs by CLSI microdilution broth assay; assay type: functional; settings: MTCC 3160, 18 h
Bacillus subtilis = assay: Antibacterial activity against Bacillus subtilis MTCC 2763 assessed as growth inhibition after 18 hrs by CLSI microdilution broth assay; assay type: functional; settings: MTCC 2763, 18 h

Row | Compound | MIC [1] | MIC (Staphylococcus aureus [2]) | Selectivity ratio [3] | Retention_time [4] | MIC (Pseudomonas aeruginosa) | HC10 [5] | HC50 at 1 h [5] | MIC (Escherichia coli) | MIC (Staphylococcus aureus [6]) | MIC (Bacillus subtilis)
1 | N=C(N)NCCCC(N)C(=O)NC(Cc1c[nH]c2ccccc12)C(=O)NC(CCCNC(=N)N)C(=O)Nc1cccc(C(=O)NC(Cc2c[nH]c3ccccc23)C(=O)NC(CCCNC(=N)N)C(N)=O)c1 (stereo not given) (H-RWR[3Abz]WR-NH2; configuration not given here) | 50 µg/mL (≈ 51.2 µM) | 40 µg/mL (≈ 40.9 µM) | 8 | 27.446 min | 120 µg/mL (≈ 123 µM) | 210 µg/mL | 400 µg/mL | 120 µg/mL (≈ 123 µM) | 50 µg/mL (≈ 51.2 µM) | 125 µg/mL (≈ 128 µM)
2 | N=C(N)NCCCC(N)C(=O)NC(Cc1c[nH]c2ccccc12)C(=O)NC(Cc1c[nH]c2ccccc12)C(=O)Nc1cccc(C(=O)NC(CCCNC(=N)N)C(=O)NC(CCCNC(=N)N)C(N)=O)c1 (stereo not given) (H-RWW[3Abz]RR-NH2; configuration not given here) | 25 µg/mL (≈ 25.6 µM) | 25 µg/mL (≈ 25.6 µM) | 16.8 | 26.96 min | 75 µg/mL (≈ 76.8 µM) | 255 µg/mL | 420 µg/mL | 70 µg/mL (≈ 71.6 µM) | 25 µg/mL (≈ 25.6 µM) | 75 µg/mL (≈ 76.8 µM)
3 | N=C(N)NCCCC(N)C(=O)NC(Cc1c[nH]c2ccccc12)C(=O)Nc1cccc(C(=O)NC(CCCNC(=N)N)C(N)=O)c1 (stereo not given) (H-RW[3Abz]R-NH2; configuration not given here) | 70 µg/mL (≈ 110 µM) | 60 µg/mL (≈ 94.5 µM) | 10 | 23.821 min | 75 µg/mL (≈ 118 µM) | 205 µg/mL | 500 µg/mL | 70 µg/mL (≈ 110 µM) | 50 µg/mL (≈ 78.8 µM) | 100 µg/mL (≈ 158 µM)
4 | N=C(N)NCCCC(N)C(=O)NC(Cc1c[nH]c2ccccc12)C(=O)Nc1cccc(C(=O)NC(CCCNC(=N)N)C(=O)NC(CCCNC(=N)N)C(N)=O)c1 (stereo not given) (H-RW[3Abz]RR-NH2; configuration not given here) | 75 µg/mL (≈ 94.8 µM) | 75 µg/mL (≈ 94.8 µM) | > 7.14 | 22.534 min | 75 µg/mL (≈ 94.8 µM) | 350 µg/mL | > 500 µg/mL | 100 µg/mL (≈ 126 µM) | 70 µg/mL (≈ 88.5 µM) | 100 µg/mL (≈ 126 µM)
5 | N=C(N)NCCCC(N)C(=O)NC(Cc1c[nH]c2ccccc12)C(=O)Nc1cccc(C(=O)NC(Cc2c[nH]c3ccccc23)C(=O)NC(CCCNC(=N)N)C(N)=O)c1 (stereo not given) (H-RW[3Abz]WR-NH2; configuration not given here) | 12.5 µg/mL (≈ 15.2 µM) | 10 µg/mL (≈ 12.2 µM) | 32.8 | 23.89 min | 50 µg/mL (≈ 60.9 µM) | 250 µg/mL | 410 µg/mL | 40 µg/mL (≈ 48.7 µM) | 12.5 µg/mL (≈ 15.2 µM) | 50 µg/mL (≈ 60.9 µM)
6 | N=C(N)NCCCC(NC(=O)C(Cc1c[nH]c2ccccc12)NC(=O)c1cccc(NC(=O)C(CCCNC(=N)N)NC(=O)C(CCCNC(=N)N)NC(=O)C(N)Cc2c[nH]c3ccccc23)c1)C(N)=O (stereo not given) (H-WRR[3Abz]WR-NH2; configuration not given here) | 10 µg/mL (≈ 10.2 µM) | 12.5 µg/mL (≈ 12.8 µM) | 25.3 | 27.66 min | 50 µg/mL (≈ 51.2 µM) | 190 µg/mL | 380 µg/mL | 50 µg/mL (≈ 51.2 µM) | 15 µg/mL (≈ 15.4 µM) | 70 µg/mL (≈ 71.6 µM)
7 | N=C(N)NCCCC(NC(=O)C(CCCNC(=N)N)NC(=O)c1cccc(NC(=O)C(Cc2c[nH]c3ccccc23)NC(=O)C(CCCNC(=N)N)NC(=O)C(N)Cc2c[nH]c3ccccc23)c1)C(N)=O (stereo not given) (H-WRW[3Abz]RR-NH2; configuration not given here) | 25 µg/mL (≈ 25.6 µM) | 25 µg/mL (≈ 25.6 µM) | 14.8 | 27.324 min | 70 µg/mL (≈ 71.6 µM) | 140 µg/mL | 370 µg/mL | 60 µg/mL (≈ 61.4 µM) | 25 µg/mL (≈ 25.6 µM) | 40 µg/mL (≈ 40.9 µM)
8 | N=C(N)NCCCC(NC(=O)c1cccc(NC(=O)C(CCCNC(=N)N)NC(=O)C(N)Cc2c[nH]c3ccccc23)c1)C(N)=O (stereo not given) (H-WR[3Abz]R-NH2; configuration not given here) | 200 µg/mL (≈ 315 µM) | 150 µg/mL (≈ 236 µM) | > 3.3 | 24.184 min | > 200 µg/mL | 300 µg/mL | > 500 µg/mL | 200 µg/mL (≈ 315 µM) | 150 µg/mL (≈ 236 µM) | 200 µg/mL (≈ 315 µM)

— ChEMBL document CHEMBL3286351, “Antibacterial evaluation of structurally amphipathic, membrane active small cationic peptidomimetics: synthesized by incorporating 3-amino benzoic acid as peptidomimetic element” (Eur J Med Chem, 2014)
